Measurements reported in ChEMBL document CHEMBL1145212, “Fluorinated diaryl sulfides as serotonin transporter ligands: synthesis, structure-activity relationship study, and in vivo evaluation of fluorine-18-labeled compounds as PET imaging agents” (J Med Chem, 2005).

Legend:
Rattus norvegicus [1] = test: Biodistribution of [18F]AFE in rat thalamus at 10 min postinjection in vivo; assay type: ADME, organism-based
Method in brief: (§1)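 Male Sprague-Dawley rats, three per group, received ~20 µCi of the F-18 radioligand in saline by tail-vein injection. Rats were anesthetized with CO2 and decapitated at 10, 30, 60, 90 or 120 min. Blood and brain regions were weighed and gamma-counted. %ID/g was decay- and tail-residual-corrected against F-18 standards made from the injectate and reported as mean ± SD.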

Rattus norvegicus [2] = test: Biodistribution of [18F]AFE in rat striatum at 120 min postinjection in vivo; assay type: ADME, organism-based; conditions: 2 h; method in brief: as §1
Rattus norvegicus [3] = test: Biodistribution of [18F]AFE in rat hippocampus at 120 min postinjection in vivo; assay type: ADME, organism-based; conditions: 2 h; method in brief: as §1
Rattus norvegicus [4] = test: Biodistribution of [18F]AFE in rat hippocampus at 30 min postinjection in vivo; assay type: ADME, organism-based; conditions: 0.5 h; method in brief: as §1
Rattus norvegicus [5] = test: Biodistribution of [18F]AFE in rat hippocampus at 90 min postinjection in vivo; assay type: ADME, organism-based; conditions: 1.5 h; method in brief: as §1
Rattus norvegicus [6] = species on record: Rattus norvegicus; test: Specific binding of [18F]AFA in frontal cortex of rat pretreated with compound 7e; n=3; assay type: functional
Rattus norvegicus [7] = test: Biodistribution of [18F]AFE in rat blood at 90 min postinjection in vivo; assay type: ADME, organism-based; conditions: 1.5 h; method in brief: as §1
Rattus norvegicus [8] = test: Biodistribution of [18F]AFE in rat frontal cortex at 60 min postinjection in vivo; assay type: ADME, organism-based; conditions: 1 h; method in brief: as §1
Rattus norvegicus [9] = test: Biodistribution of [18F]AFE in rat cerebellum at 10 min postinjection in vivo; assay type: ADME, organism-based; method in brief: as §1
Rattus norvegicus [10] = test: Biodistribution of [18F]AFE in rat striatum at 30 min postinjection in vivo; assay type: ADME, organism-based; conditions: 0.5 h; method in brief: as §1
Rattus norvegicus [11] = species on record: Rattus norvegicus; test: Specific binding of [18F]-AFA in thalamus of rat pretreated with compound 7e; n=3; assay type: functional
Rattus norvegicus [12] = test: Biodistribution of [18F]AFE in rat hypothalamus at 120 min postinjection in vivo; assay type: ADME, organism-based; conditions: 2 h; method in brief: as §1
Rattus norvegicus [13] = test: Biodistribution of [18F]-AFE in rat cerebellum at 30 min postinjection in vivo; assay type: ADME, organism-based; conditions: 0.5 h
Method in brief: (§2)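 Male Sprague-Dawley rats, three per time point, received the F-18 radioligand in saline (~20 µCi per rat at injection) by tail vein. Under CO2 anesthesia they were decapitated at 10, 30, 60, 90 or 120 min. Blood and dissected brain regions were weighed and gamma counted. Activity was decay-corrected, and injected dose was corrected for tail residual activity. Uptake was expressed as %ID/g versus injectate standards, mean ± SD.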

Rattus norvegicus [14] = test: Biodistribution of [18F]-AFE in rat striatum at 90 min postinjection in vivo; assay type: ADME, organism-based; conditions: 1.5 h; method in brief: as §2
Rattus norvegicus [15] = test: Biodistribution of [18F]AFE in rat cerebellum at 60 min postinjection in vivo; assay type: ADME, organism-based; conditions: 1 h; method in brief: as §1
Rattus norvegicus [16] = test: Biodistribution of [18F]AFE in rat thalamus at 60 min postinjection in vivo; assay type: ADME, organism-based; conditions: 1 h; method in brief: as §1
Rattus norvegicus [17] = species on record: Rattus norvegicus; test: Specific binding of [18F]AFA in hippocampus of rat pretreated with compound 7e; n=3; assay type: functional
Rattus norvegicus [18] = test: Biodistribution of [18F]AFE in rat thalamus at 120 min postinjection in vivo; assay type: ADME, organism-based; conditions: 2 h; method in brief: as §1
Rattus norvegicus [19] = test: Biodistribution of [18F]AFE in rat blood at 60 min postinjection in vivo; assay type: ADME, organism-based; conditions: 1 h; method in brief: as §1
Rattus norvegicus [20] = test: Biodistribution of [18F]AFE in rat cerebellum at 90 min postinjection in vivo; assay type: ADME, organism-based; conditions: 1.5 h; method in brief: as §1
Rattus norvegicus [21] = species on record: Rattus norvegicus; test: Specific binding of [18F]AFA in striatum of rat pretreated with compound 7e; n=3; assay type: functional
Rattus norvegicus [22] = test: Biodistribution of [18F]-AFE in rat cerebellum at 120 min postinjection in vivo; assay type: ADME, organism-based; conditions: 2 h; method in brief: as §2
Rattus norvegicus [23] = test: Biodistribution of [18F]AFE in rat blood at 10 min postinjection in vivo; assay type: ADME, organism-based; method in brief: as §1
Rattus norvegicus [24] = test: Biodistribution of [18F]AFE in rat hypothalamus at 30 min postinjection in vivo; assay type: ADME, organism-based; conditions: 0.5 h; method in brief: as §1
Rattus norvegicus [25] = test: Biodistribution of [18F]-AFE in rat striatum at 10 min postinjection in vivo; assay type: ADME, organism-based; method in brief: as §2
Rattus norvegicus [26] = test: Biodistribution of [18F]AFE in rat hippocampus at 60 min postinjection in vivo; assay type: ADME, organism-based; conditions: 1 h; method in brief: as §1
Rattus norvegicus [27] = test: Biodistribution of [18F]AFE in rat hypothalamus at 60 min postinjection in vivo; assay type: ADME, organism-based; conditions: 1 h; method in brief: as §1
Rattus norvegicus [28] = species on record: Rattus norvegicus; test: Specific binding of [18F]AFA in hypothalamus of rat pretreated with compound 7e; n=3; assay type: functional
Rattus norvegicus [29] = test: Biodistribution of [18F]AFE in rat hippocampus at 10 min postinjection in vivo; assay type: ADME, organism-based; method in brief: as §1
Rattus norvegicus [30] = test: Biodistribution of [18F]-AFE in rat striatum 60 min postinjection in vivo; assay type: ADME, organism-based; conditions: 1 h; method in brief: as §2
Rattus norvegicus [31] = test: Biodistribution of [18F]AFE in rat hypothalamus at 90 min postinjection in vivo; assay type: ADME, organism-based; conditions: 1.5 h; method in brief: as §1
Rattus norvegicus [32] = test: Biodistribution of [18F]AFE in rat hypothalamus at 10 min postinjection in vivo; assay type: ADME, organism-based; method in brief: as §1
Rattus norvegicus [33] = test: Biodistribution of [18F]AFE in rat frontal cortex at 90 min postinjection in vivo; assay type: ADME, organism-based; conditions: 1.5 h; method in brief: as §1
Rattus norvegicus [34] = test: Biodistribution of [18F]AFE in rat thalamus at 90 min postinjection in vivo; assay type: ADME, organism-based; conditions: 1.5 h; method in brief: as §1
Rattus norvegicus [35] = test: Biodistribution of [18F]AFE in rat frontal cortex at 120 min postinjection in vivo; assay type: ADME, organism-based; conditions: 2 h; method in brief: as §1
Rattus norvegicus [36] = test: Biodistribution of [18F]AFE in rat thalamus at 30 min postinjection in vivo; assay type: ADME, organism-based; conditions: 0.5 h; method in brief: as §1
Rattus norvegicus [37] = test: Biodistribution of [18F]AFE in rat blood at 120 min postinjection in vivo; assay type: ADME, organism-based; conditions: 2 h; method in brief: as §1
Rattus norvegicus [38] = test: Biodistribution of [18F]-AFE in rat frontal cortex at 30 min postinjection in vivo; assay type: ADME, organism-based; conditions: 0.5 h; method in brief: as §2
Rattus norvegicus [39] = test: Biodistribution of [18F]AFE in rat frontal cortex at 10 min postinjection in vivo; assay type: ADME, organism-based; method in brief: as §1
Rattus norvegicus [40] = test: Biodistribution of [18F]-AFE in rat blood at 30 min postinjection in vivo; assay type: ADME, organism-based; conditions: 0.5 h; method in brief: as §2

SMILES: CN(C)Cc1ccccc1Sc1ccc(CC[18F])cc1N
- Biodistribution (Rattus norvegicus [1]): 0.58 %ID/g
- Biodistribution (Rattus norvegicus [2]): 0.08 %ID/g
- Biodistribution (Rattus norvegicus [3]): 0.07 %ID/g
- Biodistribution (Rattus norvegicus [4]): 0.27 %ID/g
- Biodistribution (Rattus norvegicus [5]): 0.09 %ID/g
- Specific binding (Rattus norvegicus [6]): 0.48 %ID/g
- Biodistribution (Rattus norvegicus [7]): 0.04 %ID/g
- Biodistribution (Rattus norvegicus [8]): 0.19 %ID/g
- Biodistribution (Rattus norvegicus [9]): 0.28 %ID/g
- Biodistribution (Rattus norvegicus [10]): 0.33 %ID/g
- Specific binding (Rattus norvegicus [11]): 1.06 %ID/g
- Biodistribution (Rattus norvegicus [12]): 0.1 %ID/g
- Biodistribution (Rattus norvegicus [13]): 0.13 %ID/g
- Biodistribution (Rattus norvegicus [14]): 0.1 %ID/g
- Biodistribution (Rattus norvegicus [15]): 0.06 %ID/g
- Biodistribution (Rattus norvegicus [16]): 0.27 %ID/g
- Specific binding (Rattus norvegicus [17]): 0.65 %ID/g
- Biodistribution (Rattus norvegicus [18]): 0.13 %ID/g
- Biodistribution (Rattus norvegicus [19]): 0.07 %ID/g
- Biodistribution (Rattus norvegicus [20]): 0.03 %ID/g
- Specific binding (Rattus norvegicus [21]): 0.61 %ID/g
- Biodistribution (Rattus norvegicus [22]): 0.02 %ID/g
- Biodistribution (Rattus norvegicus [23]): 0.25 %ID/g
- Biodistribution (Rattus norvegicus [24]): 0.41 %ID/g
- Biodistribution (Rattus norvegicus [25]): 0.51 %ID/g
- Biodistribution (Rattus norvegicus [26]): 0.17 %ID/g
- Biodistribution (Rattus norvegicus [27]): 0.24 %ID/g
- Specific binding (Rattus norvegicus [28]): 1.21 %ID/g
- Biodistribution (Rattus norvegicus [29]): 0.38 %ID/g
- Biodistribution (Rattus norvegicus [30]): 0.21 %ID/g
- Biodistribution (Rattus norvegicus [31]): 0.14 %ID/g
- Biodistribution (Rattus norvegicus [32]): 0.51 %ID/g
- Biodistribution (Rattus norvegicus [33]): 0.08 %ID/g
- Biodistribution (Rattus norvegicus [34]): 0.17 %ID/g
- Biodistribution (Rattus norvegicus [35]): 0.06 %ID/g
- Biodistribution (Rattus norvegicus [36]): 0.39 %ID/g
- Biodistribution (Rattus norvegicus [37]): 0.02 %ID/g
- Biodistribution (Rattus norvegicus [38]): 0.32 %ID/g
- Biodistribution (Rattus norvegicus [39]): 0.62 %ID/g
- Biodistribution (Rattus norvegicus [40]): 0.13 %ID/g
